This is an account of results in ChEMBL document CHEMBL5042480, “3CL Protease Inhibitors with an Electrophilic Arylketone Moiety as Anti-SARS-CoV-2 Agents” (J Med Chem, 2022).

Each structure is given as a SMILES string. The source made the active and inactive calls.

The nature of data set [1]: MRT (total) in overnight-fasted Wistar rat at 0.1 mg/kg, iv measured upto 7 hrs by quadrupole mass spectrometry coupled UFLC analysis. It counts as ADME, organism-based. As to conditions: in vivo. In a few lines: (§1)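 Conscious, freely moving male Wistar rats received compound in saline at 4 mL/kg, either i.v. via jugular vein at 0.1 mg/kg or by oral gavage at 0.5 mg/kg. Cannula blood was sampled up to 7 h and plasma measured by LC-MS/MS. Analysis was noncompartmental (trapezoidal AUC); Cmax and tmax were taken as observed, and t1/2 from log-linear terminal regression over at least 3 points. Mean ± SD, n = 5.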

For the next data set, the system named is TK6. Kind of data set: Mutagenicity against human TK6 cells assessed as induction of micronuclei formation by Micro-flow assay. It counts as toxicity, cell-based. In a few lines: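 Human TK6 lymphoblastoid cells were treated either 3 h with 1% S9 followed by 21 h recovery, or continuously for 24 h without S9, at 37 °C under 5% CO2. Relative population doubling was used for cytotoxicity. Positive controls were cyclophosphamide and mitomycin C.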

A further data set deals with T1, Cytochrome P450 1A2 (Homo sapiens, UniProt P05177).
T1 sequence (P05177 whole entry): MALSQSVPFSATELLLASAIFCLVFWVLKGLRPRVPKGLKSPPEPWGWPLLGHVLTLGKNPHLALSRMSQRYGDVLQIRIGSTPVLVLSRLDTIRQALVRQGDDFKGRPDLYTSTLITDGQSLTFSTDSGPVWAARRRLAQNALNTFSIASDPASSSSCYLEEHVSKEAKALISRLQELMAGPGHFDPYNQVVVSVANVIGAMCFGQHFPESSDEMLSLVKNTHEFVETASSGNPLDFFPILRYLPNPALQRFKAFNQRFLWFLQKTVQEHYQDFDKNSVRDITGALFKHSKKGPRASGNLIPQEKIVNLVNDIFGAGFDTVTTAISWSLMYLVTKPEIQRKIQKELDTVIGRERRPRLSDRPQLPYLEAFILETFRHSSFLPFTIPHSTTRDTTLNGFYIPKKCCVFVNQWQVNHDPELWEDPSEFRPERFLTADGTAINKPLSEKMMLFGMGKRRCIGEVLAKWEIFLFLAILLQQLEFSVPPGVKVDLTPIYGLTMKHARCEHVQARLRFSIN
Kind of data set: Inhibition of CYP1A2 in human liver microsome at 10 uM. It counts as toxicity. As to conditions: microsomes. In outline:
(§2)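 Human liver microsomes (0.1 mg protein/mL) were mixed with compound at 10 μM and probe substrates in phosphate buffer pH 7.4: tacrine (CYP1A2), paclitaxel (2C8), tolbutamide (2C9), dextromethorphan (2D6) and midazolam (3A4). Reactions were started with an NADPH-generating system, run 10 min at 37 °C and stopped with acetonitrile. Metabolites were measured by LC/MS/MS and activity expressed as % remaining versus the no-inhibitor control.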
In general terms: Liver microsomes are vesicles of endoplasmic reticulum, rich in cytochrome P450 enzymes.

A short description of data set [2]: AUC (0 to infinity) in overnight-fasted Wistar rat at 0.5 mg/kg, po measured upto 7 hrs by quadrupole mass spectrometry coupled UFLC analysis. It counts as ADME, organism-based. On the set-up: route oral, dose 0.5 mg/kg, time <=7. As to conditions: in vivo. In a few lines: (§3)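 Male Wistar rats, conscious and unrestrained, were given the compound in saline at 4 mL/kg, either as an i.v. bolus via the left jugular vein or by oral gavage. Heparinized blood was drawn from a cannula at set times up to 7 h and the plasma analysed by LC-MS/MS. AUC0–7 and AUC0–∞ came from noncompartmental trapezoidal analysis; mean ± SD, n = 5.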

Data set [3] is described as follows: Half life in overnight-fasted Wistar rat at 0.5 mg/kg, po measured upto 7 hrs by quadrupole mass spectrometry coupled UFLC analysis. Format: ADME, organism-based. As to conditions: in vivo. In a few lines:
as §1

A further data set has as its system SARS-CoV-2. Put plainly: Antiviral activity against SARS coronavirus 2 infected in African green monkey VeroE6/TMPRSS2 cells upto 10 uM in presence of MDR-1 inhibitor CP-100356 measured after 24 hrs post-infection by qRT-PCR analysis. Format: functional, organism-based. As to conditions: Severe acute respiratory syndrome coronavirus 2; Vero; dose microM <=10, time 24.0 hrs.

Data set [4] is described as follows: Total clearance in overnight-fasted Wistar rat at 0.1 mg/kg, iv measured upto 7 hrs by quadrupole mass spectrometry coupled UFLC analysis. As to conditions: in vivo. Format: ADME, organism-based. In a few lines: as §1
The nature of data set [5]: Cytotoxicity against African green monkey Vero cells assessed as cell viability incubated for 24 hrs by MTT assay. It counts as toxicity, cell-based. As to conditions: chlorocebus sabaeus. In a few lines:
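Vero cells were seeded at 1.0 × 10^4 cells/well and cultured overnight at 37 °C. Compound was added for 24 h, and viability was measured by MTT assay with absorbance at 570 nm.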

Data set [6] is described as follows: AUC (0 to 7 hrs) in overnight-fasted Wistar rat at 0.5 mg/kg, po measured upto 7 hrs by quadrupole mass spectrometry coupled UFLC analysis. Format: ADME, organism-based. As to conditions: in vivo. Further details: route oral, dose 0.5 mg/kg, time <=7. In a few lines:
as §3

Data set [7] in a line: AUC (0 to 7 hrs) in overnight-fasted Wistar rat at 0.1 mg/kg, iv measured upto 7 hrs by quadrupole mass spectrometry coupled UFLC analysis. Format: ADME, organism-based. As to conditions: in vivo. On the set-up: route intravenous, dose 0.1 mg/kg, time <=7. In outline: as §3
Data set [8] in a line: Drug metabolism in rat hepatocytes assessed as amide hydrolysis mediated HC-7 metabolite formation at 10 uM incubated upto 2 hrs by LC/UV/MS analysis. Format: ADME, cell-based, Hepatocyte. In outline:
(§4)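 Hepatocytes were suspended at 6 × 10^5 viable cells/mL in KHB buffer and given compound at 10 μM. Incubation was 0 and 2 h at 37 °C under 5% CO2, stopped with acetonitrile. After centrifugation, supernatant metabolites were analysed by LC/UV/MS.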

Another data set has as its target T2, Cytochrome P450 2C8 (Homo sapiens, UniProt P10632).
T2 sequence (P10632 whole entry): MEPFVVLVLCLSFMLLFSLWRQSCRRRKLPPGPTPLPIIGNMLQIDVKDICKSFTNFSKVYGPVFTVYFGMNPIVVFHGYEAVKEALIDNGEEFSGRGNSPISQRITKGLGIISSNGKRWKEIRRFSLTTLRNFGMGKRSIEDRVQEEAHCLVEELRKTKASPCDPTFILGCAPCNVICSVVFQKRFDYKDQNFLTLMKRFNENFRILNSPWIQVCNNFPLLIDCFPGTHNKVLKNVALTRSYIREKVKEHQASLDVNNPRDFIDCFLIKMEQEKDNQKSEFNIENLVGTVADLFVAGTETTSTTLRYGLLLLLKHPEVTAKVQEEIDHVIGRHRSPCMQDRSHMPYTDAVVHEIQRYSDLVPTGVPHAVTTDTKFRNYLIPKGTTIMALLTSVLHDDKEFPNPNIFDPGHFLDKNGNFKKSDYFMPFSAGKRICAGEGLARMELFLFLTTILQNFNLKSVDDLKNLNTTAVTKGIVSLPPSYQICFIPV
Put plainly: Inhibition of CYP2C8 in human liver microsome at 10 uM. It counts as toxicity. As to conditions: microsomes. In a few lines:
as §2

Data set [9] can be described thus: Protein binding in human plasma incubated for 6 hrs by quadrupole mass spectrometry coupled UFLC analysis. As to conditions: read-out: PPB. Format: ADME, cell-free.
Data set [10] in a line: Drug metabolism in human hepatocytes assessed as amide hydrolysis mediated HC-7 metabolite formation at 10 uM incubated upto 2 hrs by LC/UV/MS analysis. It counts as ADME, cell-based, Hepatocyte. In outline: as §4
Data set [11] deals with Voltage-gated inwardly rectifying potassium channel KCNH2 (Homo sapiens, UniProt Q12809). Kind of data set: Inhibition of hERG expressed in CHO cells at > 100 uM by whole-cell patch-clamp voltage-clamp method. It counts as toxicity, cell-based. In outline: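 hERG tail current was recorded by automated whole-cell patch clamp in CHO cells stably expressing hERG at room temperature. The pulse was +40 mV for 500 ms, then a ramp to −80 mV, repeated every 5 s. Compound was applied cumulatively at 5 min intervals. Verapamil served as positive control and DMSO as vehicle.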

A short description of data set [12]: Drug metabolism in rat hepatocytes assessed as CYP450-catalysed oxidative pathway mediated metabolite formation at 10 uM incubated upto 2 hrs by LC/UV/MS analysis. Format: ADME, cell-based, Hepatocyte. In outline: as §4

Sequence of Voltage-gated inwardly rectifying potassium channel KCNH2 (Q12809 whole entry): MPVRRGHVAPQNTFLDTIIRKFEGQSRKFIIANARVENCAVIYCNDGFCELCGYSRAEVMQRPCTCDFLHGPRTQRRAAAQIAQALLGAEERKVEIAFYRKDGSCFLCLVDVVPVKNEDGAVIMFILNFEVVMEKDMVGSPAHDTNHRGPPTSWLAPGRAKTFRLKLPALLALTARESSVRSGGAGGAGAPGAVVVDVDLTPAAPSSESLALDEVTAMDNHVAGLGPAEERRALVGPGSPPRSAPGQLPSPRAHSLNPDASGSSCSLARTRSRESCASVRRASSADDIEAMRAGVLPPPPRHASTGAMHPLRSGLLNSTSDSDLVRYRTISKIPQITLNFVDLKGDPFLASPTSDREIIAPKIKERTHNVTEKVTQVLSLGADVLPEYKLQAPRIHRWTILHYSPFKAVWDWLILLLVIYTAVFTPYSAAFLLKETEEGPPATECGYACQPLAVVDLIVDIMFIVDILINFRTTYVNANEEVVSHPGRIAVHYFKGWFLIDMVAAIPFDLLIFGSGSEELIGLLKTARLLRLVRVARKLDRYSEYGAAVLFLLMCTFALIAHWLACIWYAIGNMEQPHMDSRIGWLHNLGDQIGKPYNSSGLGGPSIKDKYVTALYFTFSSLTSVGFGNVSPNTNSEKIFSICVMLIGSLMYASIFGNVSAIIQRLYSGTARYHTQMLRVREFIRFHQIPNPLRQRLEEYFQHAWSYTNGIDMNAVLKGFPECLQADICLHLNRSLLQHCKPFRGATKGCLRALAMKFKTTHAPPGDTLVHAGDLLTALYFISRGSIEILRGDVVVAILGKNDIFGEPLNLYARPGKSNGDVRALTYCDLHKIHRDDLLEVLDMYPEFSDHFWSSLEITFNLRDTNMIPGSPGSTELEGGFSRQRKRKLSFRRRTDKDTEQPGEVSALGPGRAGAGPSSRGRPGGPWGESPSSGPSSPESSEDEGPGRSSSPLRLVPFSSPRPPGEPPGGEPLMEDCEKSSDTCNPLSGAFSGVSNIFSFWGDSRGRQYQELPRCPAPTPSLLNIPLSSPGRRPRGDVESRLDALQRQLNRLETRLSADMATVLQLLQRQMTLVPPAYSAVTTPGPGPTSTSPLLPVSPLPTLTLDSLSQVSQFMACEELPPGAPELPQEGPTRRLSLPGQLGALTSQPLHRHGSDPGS

As usually defined, the MRT is the average time that molecules of a dose stay in the body. A word on the AUC(0-inf): it is total exposure, with the tail of the curve extrapolated. The term half-life denotes the time needed for the level to fall by half in the phase considered. For orientation: clearance means the volume of plasma or blood freed of the substance per unit of time. Broadly, the CC50 is the concentration at which the toxic effect on the cells reaches its halfway point. The AUC(0-t) is the area under the concentration-time curve up to a stated or last time point. In turn, `COc1cccc2[nH]c(C(=O)N[C@@H](CC(C)C)C(=O)N[C@@H](C[C@@H]3CCNC3=O)C(=O)c3nc4ccccc4s3)cc12` displayed a mean residence time MRT in data set [1] of 0.494 h. Besides, the Activity result with TK6 is on record as “Non-Toxic”. Moreover, the “inhibition (INH)” value against Cytochrome P450 1A2 was “Active”; against Cytochrome P450 2C8, “Active”; in [11] it was “Not Active”. Besides, the AUC(0-inf) in data set [2] was 3.49 ng·h/mL. In data set [3], the half-life was 9.64 h. Further, the result in the data set with SARS-CoV-2 was Active. The same compound showed a clearance in data set [4] of 6.43 L/h/kg. Further, the cytotoxic concentration (CC50) at 24 h in [5] was over 100 µM. Moreover, the exposure AUC(0-t) in data set [6] was 1.59 ng·h/mL; in [7], 19.3 ng·h/mL. The Drug metabolism entry in data set [8], in data set [10] and in data set [12] was “Metabolite_Detected” each time. For the same compound, the fraction unbound at 6 h in data set [9] is 0.01.
